Experimental findings from ChEMBL document CHEMBL4368937, “Design, synthesis and biological evaluation of low molecular weight CXCR4 ligands” (Bioorg Med Chem, 2019) are described below.

Molecules are shown by their SMILES.

Series [1] in a line: Cytotoxicity against human MT4 cells in absence of ZnCl2. The series is classed as cell-based.
The test system of series [2] is Human immunodeficiency virus 1. Kind of series: Antiviral activity against X4 tropic HIV-1 NL4-3 infected in human MT4 cells assessed as protection against virus-induced cytopathic effect in absence of ZnCl2 after 5 days by MTT assay. The following applies: Human immunodeficiency virus 1, NL4-3, MT4, 120 h. It is filed as functional, organism-based. A digest of the protocol:
(§1)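 Protection of MT-4 cells from X4 HIV-1 NL4-3 cytopathicity. Infected cells (MOI 0.001, 2.0 × 10^4 cells/well) received graded compound concentrations, without or with ZnCl2 (10 eq), for 5 days at 37 °C. Viable cells were counted by MTT. EC50 is the concentration giving 50% protection; mean of at least three independent experiments.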

The test system of series [3] is Human immunodeficiency virus 1. Kind of series: Antiviral activity against R5 tropic HIV-1 NL(AD8) infected in human MT4 cells assessed as protection against virus-induced cytopathic effect at 10 uM in presence of ZnCl2 after 5 days by MTT assay. The series is classed as functional. The following applies: Human immunodeficiency virus 1, NL(AD8), MT4, 120 h. On the technique in general: Protection from cytopathic effect is a common read-out in antiviral testing.

Series [4] deals with T1, C-X-C chemokine receptor type 4 (Homo sapiens, UniProt P61073). Kind of series: Competitive inhibition of [125I]-CXCL12 binding to CXCR4 in human Jurkat cells at 1 uM in presence of ZnCl2 after 2 hrs by gamma counting analysis relative to control. It is filed as cell-based.
T1 sequence (P61073 whole entry): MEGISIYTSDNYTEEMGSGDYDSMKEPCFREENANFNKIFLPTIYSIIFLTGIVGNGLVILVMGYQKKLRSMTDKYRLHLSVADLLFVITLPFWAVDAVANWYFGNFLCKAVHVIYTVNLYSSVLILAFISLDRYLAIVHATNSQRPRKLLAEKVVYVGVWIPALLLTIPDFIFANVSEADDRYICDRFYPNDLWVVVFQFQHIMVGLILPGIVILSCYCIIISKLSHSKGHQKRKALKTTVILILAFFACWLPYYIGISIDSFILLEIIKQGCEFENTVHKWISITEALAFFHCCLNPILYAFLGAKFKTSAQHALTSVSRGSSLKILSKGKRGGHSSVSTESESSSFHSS
Series [5] deals with T1, C-X-C chemokine receptor type 4. Kind of series: Competitive inhibition of [125I]-CXCL12 binding to CXCR4 in human Jurkat cells at 1 uM in absence of ZnCl2 after 2 hrs by gamma counting analysis relative to control. The series is classed as cell-based.
The test system of series [6] is Human immunodeficiency virus 1. Kind of series: Antiviral activity against X4 tropic HIV-1 NL4-3 infected in human MT4 cells assessed as protection against virus-induced cytopathic effect in presence of ZnCl2 after 5 days by MTT assay. The settings on record: Human immunodeficiency virus 1, NL4-3, MT4, 120 h. The series is classed as functional, organism-based. In short, it runs like this:
as §1

For series [7], the system named is Human immunodeficiency virus 1. Kind of series: Antiviral activity against R5 tropic HIV-1 NL(AD8) infected in human MT4 cells assessed as protection against virus-induced cytopathic effect at 10 uM in absence of ZnCl2 after 5 days by MTT assay. It is filed as functional. The following applies: Human immunodeficiency virus 1, NL(AD8), MT4, 120 h.
Series [8] has as its target T1, C-X-C chemokine receptor type 4. Kind of series: Competitive inhibition of TAMRAAc-TZ14011 binding to CXCR4 (unknown origin) expressed in CHO cells at 1 uM in presence of ZnCl2 by NanoBRET assay relative to control. It is filed as cell-based. A digest of the protocol: (§2)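 Single-point competition in CHO cells stably expressing N-terminally Nluc-tagged CXCR4 (5 x 10^4 cells, seeded 24 h earlier at 37 °C, 5% CO2, medium then replaced with OptiMEM). Cells were incubated with 10 nM TAMRA-Ac-TZ14011 plus 1 µM compound, without or with 10 µM ZnCl2 (10 eq), for 1 h at 25 °C. Furimazine was added and BRET read as acceptor (>610 nm) over donor (460 nm). Inhibition is relative to no compound and to excess Ac-TZ14011; mean ± SEM, n = 3.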

For series [9] the target is unchanged. Kind of series: Competitive inhibition of TAMRAAc-TZ14011 binding to CXCR4 (unknown origin) expressed in CHO cells at 1 uM in absence of ZnCl2 by NanoBRET assay relative to control. The series is classed as cell-based. In short, it runs like this:
as §2
Background: Bioluminescence resonance energy transfer reports proximity on the nanometre scale.

For series [10] the target is unchanged. Kind of series: Competitive inhibition of TAMRAAc-TZ14011 binding to CXCR4 (unknown origin) expressed in CHO cells in presence of ZnCl2 by NanoBRET assay relative to control. The series is classed as cell-based. A digest of the protocol: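 Cells were incubated with 10 nM TAMRA-Ac-TZ14011 and compound plus ZnCl2 (10 eq). Furimazine was added and BRET ratio taken as >610 nm over 460 nm emission. Inhibition is scaled between no compound and excess Ac-TZ14011.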

Consider `c1ccc(CN(Cc2ccccn2)Cc2ccccc2-c2ccccc2CN2CCCNCCNCCCNCC2)nc1`, for which the CC50 in [1] is over 10000 nM. For the same compound, the EC50 turned out to be 1000 nM in series [2] and 5800 nM in series [6]. Besides, the inhibition at 10 µM in series [3] and in series [7] was under 30% throughout. The inhibition in series [4] was 74.1%; in [5], 90.4%; in series [8] it was 99%; in series [9], 79.8%.

In turn, `c1ccc(CN(Cc2ccnc(-c3cc(CN4CCCNCCNCCCNCC4)ccn3)c2)Cc2ccccn2)nc1` displayed a CC50 in series [1] of over 10000 nM. Further, the EC50 in series [2] came to 920 nM; in series [6], 200 nM. In addition, the inhibition at 10 µM in series [3] and in series [7] was under 30% each time. The inhibition was 99.2% in series [4], 100% in series [5], 92.2% in series [8] and 88.5% in [9].

Regarding `c1ccc(CN(Cc2ccc(-c3ccc(CN4CCCNCCNCCCNCC4)cc3)cc2)Cc2ccccn2)nc1`, in [1], the CC50 came to 4800 nM. Moreover, the EC50 in series [2] amounted to 780 nM; in series [6], 1000 nM. For the same compound, the inhibition at 10 µM in series [3] and in series [7] was under 30% each time. Moreover, the inhibition in series [4] was 85.5%; in [5], 33.9%; in [8], 87.9%; in series [9] it was 51.1%.

In the case of `c1ccc(CN(Cc2ccc(-c3ccccc3CN3CCCNCCNCCCNCC3)cc2)Cc2ccccn2)nc1`, the CC50 in [1] was over 10000 nM. Further, the IC50 in series [10] amounted to 5.7 nM. Further, the EC50 in [2] stood at 40 nM; in series [6], 21 nM. For the same compound, the figures for the inhibition at 10 µM in series [3] and in series [7] were 58% and under 30%, respectively. Also, the inhibition in [4] came out at 91.6%; in series [5], 54.9%; in series [8] it was 83.1%; in [9] it was 52.6%.

Regarding `c1ccc(CN(Cc2ccc3c(c2)-c2cc(CN4CCCNCCNCCCNCC4)ccc2OCCO3)Cc2ccccn2)nc1`, the 50% cytotoxic concentration (CC50) in series [1] is over 10000 nM. Besides, the EC50 in [2] amounted to 1900 nM; in series [6] it was 970 nM. Also, the inhibition at 10 µM in series [3] and in series [7] was under 30% each time. Besides, the inhibition in [4] is 119%; in series [5], 48.7%; in series [8], 89%; in series [9], 47.8%.

As for `c1ccc(CN(Cc2ccc(-c3ccc(CN4CCCNCCNCCCNCC4)cn3)nc2)Cc2ccccn2)nc1`, the CC50 in series [1] was over 10000 nM. The EC50 in [2] was 680 nM; in series [6] it was 900 nM. For the same compound, the inhibition at 10 µM in series [3] and in series [7] was under 30% each time. In addition, the inhibition stood at 98.7% in [4], 68.6% in series [5], 94.4% in series [8] and 75.3% in series [9].

Compound `c1ccc(CN(Cc2ccc3c(c2)-c2cc(CN4CCCNCCNCCCNCC4)ccc2OCO3)Cc2ccccn2)nc1` showed a CC50 in series [1] of over 10000 nM. In addition, the EC50 amounted to 800 nM in [2] and 870 nM in [6]. For the same compound, the inhibition at 10 µM in series [3] and in series [7] was under 30% throughout. The inhibition in [4] was found to be 95.6%; in [5] it was 54.4%; in [8], 88.5%; in series [9], 43.5%.

`c1ccc(CN(Cc2cccc(-c3cccc(CN4CCCNCCNCCCNCC4)c3)c2)Cc2ccccn2)nc1` showed a CC50 in series [1] of over 10000 nM. The EC50 in series [2] amounted to 750 nM; in series [6], 980 nM. The inhibition at 10 µM in series [3] and in [7] was under 30% throughout. Further, the inhibition in series [4] is 105%; in [5], 46.6%; in [8] it was 88.4%; in series [9], 40.4%.

In [1], `c1ccc(CN(Cc2cccc(-c3ccccc3CN3CCCNCCNCCCNCC3)c2)Cc2ccccn2)nc1` had a CC50 of over 10000 nM. Also, the figures for the EC50 in series [2] and in [6] were 4200 nM and 1100 nM, respectively. In addition, the inhibition at 10 µM in [3] and in series [7] was under 30% throughout. Moreover, the inhibition in [4] was 116%; in series [5] it was 46.1%; in series [8], 83.1%; in series [9], 44.4%.

Regarding `c1ccc(CN(Cc2ccc(-c3cccc(CN4CCCNCCNCCCNCC4)c3)cc2)Cc2ccccn2)nc1`, the CC50 in [1] was over 10000 nM. The EC50 was found to be 800 nM in series [2] and 1100 nM in series [6]. In addition, the inhibition at 10 µM in series [3] and in series [7] was under 30% throughout. Also, the inhibition in [4] is 101%; in series [5], 10.9%; in series [8] it was 78.2%; in series [9] it was 89.7%.

`c1ccc(CN(Cc2ccc3c(c2)-c2cc(CN4CCCNCCNCCCNCC4)ccc2OCCCO3)Cc2ccccn2)nc1` registered a CC50 in series [1] of over 10000 nM. The figures for the EC50 in [2] and in series [6] were 580 nM and 300 nM, respectively. For the same compound, the inhibition at 10 µM in series [3] and in series [7] was under 30% each time. Moreover, the inhibition in [4] worked out at 97.1%; in [5] it was 32.5%; in series [8] it was 81.8%; in [9], 50.4%.

In series [1], `c1ccc(CN(Cc2ccnc(-c3ccc(CN4CCCNCCNCCCNCC4)cc3)c2)Cc2ccccn2)nc1` registered a CC50 of over 10000 nM. Moreover, the values for the half-maximal effective concentration (EC50) in [2] and in [6] were 140 nM and 45 nM, respectively. The inhibition at 10 µM in series [3] and in series [7] was under 30% throughout. Further, the inhibition in series [4] was found to be 89.7%; in series [5], 39.2%; in [8], 92.6%; in series [9], 79.7%.

On to `c1ccc(CN(Cc2ccc(-c3ccc(CN4CCCNCCNCCCNCC4)cc3)nc2)Cc2ccccn2)nc1`, for which, in series [1], the CC50 is over 10000 nM. Besides, the EC50 in series [2] was 590 nM; in series [6], 130 nM. The inhibition at 10 µM in series [3] and in series [7] was under 30% throughout. In addition, the inhibition in [4] was found to be 105%; in [5], 27%; in [8], 102%; in [9], 89.1%.

Regarding `c1ccc(CN(Cc2cccc(-c3ccc(CN4CCCNCCNCCCNCC4)cc3)c2)Cc2ccccn2)nc1`, the CC50 in series [1] was over 10000 nM. In addition, the EC50 in series [2] came out at 3100 nM; in [6] it was 1000 nM. Also, the inhibition at 10 µM in [3] and in [7] was under 30% throughout. For the same compound, the inhibition in [4] was 119%; in series [5] it was 38.3%; in series [8] it was 105%; in series [9], 35.6%.

In the case of `c1ccc(CN(Cc2ccccn2)Cc2ccccc2-c2ccc(CN3CCCNCCNCCCNCC3)cc2)nc1`, the CC50 in series [1] is over 10000 nM. In addition, the EC50 was found to be 2600 nM in series [2] and 890 nM in series [6]. The inhibition at 10 µM in [3] and in series [7] was under 30% each time. In addition, the inhibition came out at 84.1% in series [4], 79.9% in series [5], 87.5% in series [8] and 64.6% in series [9].

Consider `c1ccc(CN(Cc2ccc3nc(CN4CCCNCCNCCCNCC4)ccc3c2)Cc2ccccn2)nc1`, for which the CC50 in [1] is over 10000 nM. For the same compound, the EC50 in series [2] was over 970 nM; in [6] it was 5500 nM. Also, the inhibition in series [4] amounted to 110%; in series [5], 81%; in [8] it was 101%; in series [9] it was 81.1%.

Compound `c1ccc(CN(Cc2ccc3c(c2)-c2cc(CN4CCCNCCNCCCNCC4)ccc2OCCCCO3)Cc2ccccn2)nc1` showed a half-maximal cytotoxic concentration (CC50) in [1] of over 10000 nM. The concentration giving a half-maximal response (EC50) in [2] worked out at 670 nM; in series [6], 280 nM. The inhibition at 10 µM in series [3] and in series [7] was under 30% in each case. Further, the inhibition was 78.4% in series [4], 57.3% in series [5], 78.9% in series [8] and 54.5% in [9].

For `c1ccc(CN(Cc2ccc3ccc(CN4CCCNCCNCCCNCC4)cc3c2)Cc2ccccn2)nc1`, the CC50 in series [1] was over 10000 nM. Further, the EC50 in series [2] came out at 790 nM; in [6], 1100 nM. For the same compound, the inhibition at 10 µM in [3] and in [7] was under 30% each time. Moreover, the inhibition stood at 87.5% in series [4], 83.5% in series [5], 84.8% in series [8] and 82.1% in series [9].

A word on the CC50: it is the concentration at which the toxic effect on the cells reaches its halfway point. A high value points to lower toxicity to the cells. Broadly, the EC50 is the midpoint of the concentration-response curve. By inhibition is commonly meant the change of the read-out against control, counted positive when it falls. A word on the IC50: it is the concentration that inhibits the measured activity by half.
